Measured values as given in ChEMBL document CHEMBL1155222, “Synthesis and anticancer activity of N-bis(trifluoromethyl)alkyl-N'-thiazolyl and N-bis(trifluoromethyl)alkyl-N'-benzothiazolyl ureas” (2009).

How the values were obtained:
Type in all cases: functional
NCI-H460 = assay: Anticancer activity against human NCI-H460 cells assessed as cell growth at 100 uM after 48 hrs by Alamar blue assay relative to control; details: NCI-H460, 48 h, read-out: Activity
Outline: (§1)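 NCI one-dose pre-test on MCF7, NCI-H460 and SF-268. Cells were inoculated and preincubated, then exposed to a single 10^-4 M concentration for 48 h. End-point was alamar blue. Results are percent growth versus untreated control cells, with negative values indicating cell kill.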

COLO 205 = assay: Anticancer activity against human COLO205 cells after 48 hrs by sulforhodamine B assay; details: COLO 205, 48 h
Outline: (§2)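 NCI 60-cell-line screen. Cells grown in RPMI 1640 with 5% FBS and 2 mM L-glutamine, plated at 5000–40,000 cells/well, and preincubated 24 h at 37 °C under 5% CO2. Compounds were taken from DMSO stocks and tested at five final concentrations, 10^-4 to 10^-8 M, for 48 h. Cells were TCA-fixed, stained with 0.4% SRB, and read at 515 nm. GI50, TGI and LC50 were derived as log molar values.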

HOP-92 = assay: Anticancer activity against human HOP92 cells after 48 hrs by sulforhodamine B assay; details: HOP-92, 48 h; outline: as §2
HOP-62 = assay: Anticancer activity against human HOP62 cells after 48 hrs by sulforhodamine B assay; details: HOP-62, 48 h; outline: as §2
SF-268 [1] = assay: Anticancer activity against human SF268 cells after 48 hrs by sulforhodamine B assay; details: SF-268, 48 h; outline: as §2
Malme-3M = assay: Anticancer activity against human MALME-3M cells after 48 hrs by sulforhodamine B assay; outline: as §2
OVCAR-3 = assay: Anticancer activity against human OVCAR-3 cells after 48 hrs by sulforhodamine B assay; details: OVCAR-3, 48 h; outline: as §2
MCF7 = assay: Anticancer activity against human MCF7 cells assessed as cell growth at 100 uM after 48 hrs by Alamar blue assay relative to control; details: MCF7, 48 h, read-out: Activity; outline: as §1
HT-29 = assay: Anticancer activity against human HT-29 cells after 48 hrs by sulforhodamine B assay; details: HT-29, 48 h; outline: as §2
U-251 = assay: Anticancer activity against human U251 cells after 48 hrs by sulforhodamine B assay; details: U-251, 48 h
Outline: (§3)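 NCI 60-cell-line panel; cells grown in RPMI 1640 with 5% FBS and 2 mM L-glutamine, plated at 5000–40,000 cells/well and preincubated 24 h at 37 °C, 5% CO2. Compounds came from DMSO stocks diluted in medium with gentamicin and were tested at five final concentrations, 10^-4 to 10^-8 M, for 48 h. Cells were fixed with TCA, stained with SRB and read at 515 nm. GI50, TGI and LC50 were derived as log molar values.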

UACC-257 = assay: Anticancer activity against human UACC257 cells after 48 hrs by sulforhodamine B assay; details: UACC-257, 48 h; outline: as §3
HL-60(TB) = assay: Anticancer activity against human HL-60(TB) cells after 48 hrs by sulforhodamine B assay; details: HL-60, 48 h
Outline: (§4)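 NCI 60-cell-line screen. Cells were grown in RPMI 1640 with 5% FBS and 2 mM L-glutamine, seeded at 5000–40,000 cells/well and preincubated 24 h at 37 °C, 5% CO2. Compounds in DMSO were diluted in medium with gentamicin and tested at five concentrations (10^-4 to 10^-8 M) for 48 h. Cells were then fixed with TCA, stained with SRB and read at 515 nm.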

OVCAR-5 = assay: Anticancer activity against human OVCAR5 cells after 48 hrs by sulforhodamine B assay; details: OVCAR-5, 48 h; outline: as §2
SF-268 [2] = assay: Anticancer activity against human SF268 cells assessed as cell growth at 100 uM after 48 hrs by Alamar blue assay relative to control; details: SF-268, 48 h, read-out: Activity; outline: as §1
MDA-MB-435 = assay: Anticancer activity against human MDA-MB-435 cells after 48 hrs by sulforhodamine B assay; details: MDA-MB-435, 48 h; outline: as §2
HCT-116 = assay: Anticancer activity against human HCT116 cells after 48 hrs by sulforhodamine B assay; details: HCT-116, 48 h; outline: as §2
NCI-H23 = assay: Anticancer activity against human NCI-H23 cells after 48 hrs by sulforhodamine B assay; details: NCI-H23, 48 h; outline: as §4
[3] = Anticancer activity against human RPMI8266 cells after 48 hrs by sulforhodamine B assay; outline: as §2

SMILES | growth at 100 µM (NCI-H460) [%] | GI50 (COLO 205) [µM] | GI50 (HOP-92) [µM] | GI50 (HOP-62) [µM] | GI50 (SF-268 [1]) [µM] | GI50 (Malme-3M) [µM] | GI50 (OVCAR-3) [µM] | growth at 100 µM (MCF7) [%] | GI50 (HT-29) [µM] | GI50 (U-251) [µM] | GI50 (UACC-257) [µM] | GI50 (HL-60(TB)) [µM] | GI50 (OVCAR-5) [µM] | growth at 100 µM (SF-268 [2]) [%] | GI50 (MDA-MB-435) [µM] | GI50 (HCT-116) [µM] | GI50 (NCI-H23) [µM] | GI50 [3] [µM]
O=C(Nc1nccs1)NC(C(F)(F)F)C(F)(F)F | 22 | 52.5 | 38 | > 100 | 29.5 | 29.5 | 42.7 | 35 | 91.2 | 33.9 | 35.5 | 72.4 | 91.2 | 20 | 79.4 | 38 |  | 
O=c1[nH]cc(F)c(=O)[nH]1 [FLUOROURACIL] |  | 0.158 | 77.6 | 0.398 | 1.58 | 0.0513 | 0.0158 |  | 0.178 | 0.912 | 3.55 | 2.29 | 11 |  | 0.0724 | 0.229 | 0.331 | 
CCC(NC(=O)Nc1nc2ccccc2s1)(C(F)(F)F)C(F)(F)F | -93 | 16.2 | 19.1 | 17.8 | 17 | 15.5 | 16.6 | -79 | 19.5 | 17.4 | 20 |  | 19.5 | -94 | 20 | 18.2 |  | 
CNC(=O)Nc1ccccc1 |  | 100 | 100 | 100 | 100 | 100 | 100 |  | 100 | 100 | 100 | 100 | 100 |  | 100 | 100 | 100 | 100
CC(NC(=O)Nc1nc2ccccc2s1)(C(F)(F)F)C(F)(F)F | 43 | 38 | 75.9 | 31.6 | 29.5 | 15.1 |  | 62 | 19.5 | 33.9 | 51.3 | 97.7 | 81.3 | 28 | 41.7 | 41.7 |  | 38.9
O=C(Nc1nc2ccccc2s1)NC(C(F)(F)F)C(F)(F)F | -74 | 17.8 | 33.9 | 38 | 29.5 | 20.4 | 18.2 | -10 | 19.5 | 24.5 | 20.4 | 26.3 | 27.5 | -39 | 31.6 | 16.6 |  | 33.9
CCC(NC(=O)Nc1nccs1)(C(F)(F)F)C(F)(F)F | 6 | 74.1 | 60.3 | > 100 | 60.3 | 58.9 | 61.7 | 20 | 41.7 | 40.7 | 32.4 |  | > 100 | 40 | 61.7 | 46.8 |  | 
